Our source for the IC50 values is ChEMBL document CHEMBL1138019, “Synthesis and antitumor activity of 4-hydroxycoumarin derivatives” (Bioorg Med Chem Lett, 2004).

Holding throughout (format): functional, cell-based
The subject of one experiment is A549. The experiment is described as follows: Concentration required for inhibiting proliferation of human lung tumor cell line A549 after 72 hr of incubation was determined. Particulars: A549, 72 h. The procedure, abridged: (§1)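 SRB assay. Cells were passaged with trypsin-EDTA, seeded at 1–2 · 10^4 cells/well and grown for 24 h. Compounds dissolved in culture medium were added in triplicate and incubated 48 h at 37 C, 5% CO2. Cells were fixed with 10% cold TCA, stained with 0.4% SRB in 1% acetic acid, and the dye was solubilized in 10 mM Tris base (pH 10.5). Absorbance was read at 520 nm. IC50 is the concentration giving 50% inhibition.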

In the next experiment the test system is SK-OV-3. The experiment is described as follows: Concentration required for inhibiting proliferation of human ovarian tumor cell line SK-OV-3 after 72 hr of incubation was determined. As to conditions: SK-OV-3, 72 h. In outline:
as §1

In experiment [1] the test system is XF498. The experiment is described as follows: Concentration required for inhibiting proliferation of human brain tumor cell line XF 498 after 72 hr of incubation was determined. Particulars: XF498, 72 h. The procedure, abridged:
as §1

The next experiment concerns HCT-15. The experiment is described as follows: Concentration required for inhibiting proliferation of human colon tumor cell line HCT-15 after 72 hr of incubation was determined. As to conditions: HCT-15, 72 h. In outline: as §1
The test system of experiment [2] is SK-MEL-2. The experiment is described as follows: Concentration required for inhibiting proliferation of human melanoma tumor cell line SK-MEL-2 after 72 hr of incubation was determined. Particulars: SK-MEL-2, 72 h. In outline: as §1
The test system of experiment [3] is SK-MEL-2. The experiment is described as follows: Concentration required for inhibiting proliferation of human melanoma tumor cell line SK-MEL-2 by 50% after 72 hr of incubation was determined. As to conditions: SK-MEL-2, 72 h. In outline: as §1
In experiment [4] the test system is XF498. The experiment is described as follows: Concentration required for inhibiting proliferation of human brain tumor cell line XF 498 by 50% after 72 hr of incubation was determined. Particulars: XF498, 72 h. The procedure, abridged: as §1

As a reminder, the IC50 is the concentration at which inhibition is half-maximal.

Some results are limits rather than exact numbers.

As for `COc1ccc(C2Cc3ccccc3C(C3=C(O)OC(C)(c4ccccc4)CC3=O)C2)cc1` (stereo not given), the IC50 in the experiment with A549, in the experiment with SK-OV-3, with XF498 [1], in the experiment with HCT-15 and in the experiment on SK-MEL-2 [2] was over 10 µM each time.
Consider `CCC1(c2ccccc2)CC(=O)C(C2CC(c3ccc(OCc4ccc(C(F)(F)F)cc4)cc3)Cc3ccccc32)=C(O)O1` (stereo not given), for which the IC50 in the experiment on A549, in the experiment with SK-OV-3, in the experiment with XF498 [1], in the experiment on HCT-15 and with SK-MEL-2 [2] was over 10 µM in each case.
Regarding `CCCC1(c2ccccc2)CC(=O)C(C(CC(=O)c2ccc(-c3ccc(Br)cc3)cc2)c2ccccc2)=C(O)O1` (stereo not given), the IC50 in the experiment with A549, in the experiment with SK-OV-3, with XF498 [1], in the experiment on HCT-15 and in the experiment with SK-MEL-2 [2] was over 10 µM throughout.
Regarding `CC1(c2ccccc2)CC(=O)C(C2CC(c3ccc(-c4ccc(Br)cc4)cc3)Cc3ccccc32)=C(O)O1` (stereo not given), the IC50 in the experiment on A549 came out at 1.83 µM; in the experiment with SK-OV-3, 1.8 µM; in the experiment on XF498 [1] it was 1.36 µM; with HCT-15 it was 1.31 µM; with SK-MEL-2 [2], 2.05 µM.
In the case of `CCC1(c2ccccc2)CC(=O)C(C2CC(c3ccc(OC)cc3)Cc3ccccc32)=C(O)O1` (stereo not given), the IC50 with A549, in the experiment on SK-OV-3, in the experiment on XF498 [1], in the experiment with HCT-15 and in the experiment on SK-MEL-2 [2] was over 10 µM each time.
Turning to `CCCC1(CCc2ccccc2)CC(=O)C(C2CC(c3ccc(-c4ccc(Br)cc4)cc3)Cc3ccccc32)=C(O)O1` (stereo not given), the IC50 in the experiment with A549, with SK-OV-3, in the experiment with XF498 [1], in the experiment on HCT-15 and with SK-MEL-2 [2] was over 10 µM in each case.
As to `CCC1(c2ccccc2)CC(=O)C(C2CC(c3ccc(-c4ccc(Br)cc4)cc3)Cc3ccccc32)=C(O)O1` (stereo not given), the IC50 with A549, in the experiment with SK-OV-3, in the experiment on XF498 [1], with HCT-15 and with SK-MEL-2 [2] was over 10 µM in each case.
On to `COc1cc([C@@H]2c3cc4c(cc3[C@@H](O[C@@H]3O[C@@H]5CO[C@@H](C)O[C@H]5[C@H](O)[C@H]3O)[C@H]3COC(=O)[C@H]23)OCO4)cc(OC)c1O` [ETOPOSIDE], for which the 50% inhibitory concentration (IC50) turned out to be 1.06 µM in the experiment on A549; 3.46 µM in the experiment with SK-OV-3; 4.13 µM in the experiment on SK-MEL-2 [3]; 1.45 µM with HCT-15; 3.14 µM in the experiment on XF498 [4].
Regarding `CCC1(c2ccccc2)CC(=O)C(C(CC(=O)c2ccc(-c3ccc(Br)cc3)cc2)c2ccccc2)=C(O)O1` (stereo not given), the IC50 amounted to 8.13 µM in the experiment on A549; 5.74 µM with SK-OV-3; 6.59 µM with XF498 [1]; 6.71 µM in the experiment with HCT-15; 8.51 µM with SK-MEL-2 [2].
The matching figures for `CC1(c2ccccc2)CC(=O)C(C(CC(=O)c2ccc(-c3ccc(Br)cc3)cc2)c2ccccc2)=C(O)O1` (stereo not given): 9.18 µM, 5.69 µM, 6.73 µM, 8.59 µM and 8.54 µM.
